Data reported in ChEMBL document CHEMBL4261535, “Tetrahydroquinolinone derivatives as potent P-glycoprotein inhibitors: design, synthesis, biological evaluation and molecular docking analysis” (Medchemcomm, 2017).
Calls of active or inactive are those of the source. The calls are words filed in the database; no cut-off is given here.

What was measured:
[1] = species: Homo sapiens; test: Inhibition of p-gp in human MES-SA/DX5 cells assessed as increase in rhodamine 123 accumulation preincubated for 20 mins followed by rhodamine 123 addition and measured after 20 mins by fluorescence microscopic method; assay type: cell-based
How it was run: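 MES-SA/DX5 seeded at 2 × 10^5 cells per ml and grown two days at 37 °C. Compound at 25 μM for 20 min, then rhodamine 123 at 5 μM final for 20 min. Cells washed three times with ice-cold PBS and resuspended in cold PBS. Imaged by fluorescence microscopy with a blue filter (510–560 nm). Untreated cells served as control.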

[2] = test system: MES-SA; test: Increase in rhodamine 123 accumulation in human MES-SA cells at 5 to 100 uM preincubated for 20 mins followed by rhodamine 123 addition and measured after 20 mins by flow cytometric method; assay type: functional, cell-based
How it was run: (§1)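 Cells in serum-free RPMI at 5 × 10^5 cells per ml (MES-SA/DX5 taken off doxorubicin one day before). Compound 20 min at 37 °C, then 5 μM rhodamine 123 for 20 min at 37 °C. Washed twice in ice-cold PBS, kept on ice. Flow cytometry at 488 nm excitation, 530 nm emission, 20 000 cells. Gmean fluorescence expressed as a ratio to untreated cells. Verapamil was the positive control.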

[3] = n-octanol-water partition co-efficient, log P of the compound; assay type: physicochemical
[4] = species: Homo sapiens; test: Inhibition of p-gp in human MES-SA/DX5 cells assessed as potentiation of doxorubicin-induced cytotoxicity at 5 uM preincubated for 1.5 hrs followed by doxorubicin addition and measured after 48 hrs by MTT assay; assay type: cell-based
[5] = species: Homo sapiens; test: Inhibition of p-gp in human MES-SA/DX5 cells assessed as increase in rhodamine 123 accumulation preincubated for 20 mins followed by rhodamine 123 addition and measured after 20 mins by flow cytometric method; assay type: cell-based; how it was run: as §1
[6] = species: Homo sapiens; test: Inhibition of p-gp in human MES-SA/DX5 cells assessed as potentiation of doxorubicin-induced cytotoxicity at 25 uM preincubated for 1.5 hrs followed by doxorubicin addition and measured after 48 hrs by MTT assay; assay type: cell-based

Row | SMILES | inhibition [1] | Activity [2] | logP [3] | inhibition [4] | inhibition [5] | inhibition [6]
1 | CC1=C(C(=O)OCc2ccccn2)C(c2ccccc2[N+](=O)[O-])C2=C(CCCC2=O)N1 (stereo not given) | Dose-dependent effect | inactive | 1.88 | Active | – | –
2 | CC1=C(C(=O)OCc2ccccn2)C(c2ccc(Br)cc2)C2=C(CCCC2=O)N1 (stereo not given) | Dose-dependent effect | inactive | 2.42 | Active | Dose-dependent effect | –
3 | CCCC1C(C(=O)OCc2cccnc2)=C(C)NC2=C1C(=O)CCC2 (stereo not given) | – | inactive | 2.23 | – | Dose-dependent effect | –
4 | CC1=C(C(=O)OCc2ccccn2)C(c2ccc(C#N)cc2)C2=C(CCCC2=O)N1 (stereo not given) | Dose-dependent effect | inactive | 1.73 | Active | Dose-dependent effect | –
5 | CC1=C(C(=O)OCc2ccccn2)C(c2ccccc2)C2=C(CCCC2=O)N1 (stereo not given) | – | inactive | 2.72 | – | Dose-dependent effect | –
6 | CC1=C(C(=O)OCc2ccccn2)C(c2ccc(Cl)cc2)C2=C(CCCC2=O)N1 (stereo not given) | – | inactive | 2.24 | Active | Dose-dependent effect | –
7 | CC1=C(C(=O)OCc2cccnc2)C(c2cccs2)C2=C(CCCC2=O)N1 (stereo not given) | – | inactive | 1.4 | – | Dose-dependent effect | Active
8 | CC1=C(C(=O)OCc2ccccn2)C(c2cccs2)C2=C(CCCC2=O)N1 (stereo not given) | – | inactive | 1.77 | – | Dose-dependent effect | –
9 | CC1=C(C(=O)OCc2cccnc2)C(c2ccccc2[N+](=O)[O-])C2=C(CCCC2=O)N1 (stereo not given) | Dose-dependent effect | inactive | 1.51 | – | – | Active
10 | CC1=C(C(=O)OCc2cccnc2)C(c2ccc(Br)cc2)C2=C(CCCC2=O)N1 (stereo not given) | – | inactive | 2.05 | Active | Dose-dependent effect | –
11 | CC1=C(C(=O)OCc2ccccn2)C(c2ccc([N+](=O)[O-])cc2)C2=C(CCCC2=O)N1 (stereo not given) | Dose-dependent effect | inactive | 1.88 | Active | Dose-dependent effect | –
12 | CC1=C(C(=O)OCc2ccccn2)C(c2cccc([N+](=O)[O-])c2)C2=C(CCCC2=O)N1 (stereo not given) | – | inactive | 1.88 | – | Dose-dependent effect | –
13 | CC1=C(C(=O)OCc2cccnc2)C(c2ccccc2)C2=C(CCCC2=O)N1 (stereo not given) | – | inactive | 2.35 | – | Dose-dependent effect | –
14 | CC1=C(C(=O)OCc2cccnc2)C(c2cccc(O)c2)C2=C(CCCC2=O)N1 (stereo not given) | – | inactive | 1.21 | – | Dose-dependent effect | –
15 | COc1ccc(C2C(C(=O)OCc3ccccn3)=C(C)NC3=C2C(=O)CCC3)cc1 (stereo not given) | – | inactive | 1.9 | Active | Dose-dependent effect | –
16 | CC1=C(C(=O)OCc2cccnc2)C(c2ccco2)C2=C(CCCC2=O)N1 (stereo not given) | – | inactive | 1.03 | – | Dose-dependent effect | –
17 | CC1=C(C(=O)OCc2ccccn2)C(c2ccc(O)cc2)C2=C(CCCC2=O)N1 (stereo not given) | – | inactive | 1.58 | – | Dose-dependent effect | –
18 | CC1=C(C(=O)OCc2cccnc2)C(c2ccc([N+](=O)[O-])cc2)C2=C(CCCC2=O)N1 (stereo not given) | Dose-dependent effect | inactive | 1.51 | – | Dose-dependent effect | Active
19 | CC1=C(C(=O)OCc2ccccn2)C(c2cccc(O)c2)C2=C(CCCC2=O)N1 (stereo not given) | – | inactive | 1.58 | – | Dose-dependent effect | –
20 | CC1=C(C(=O)OCc2cccnc2)C(c2ccc(Cl)cc2)C2=C(CCCC2=O)N1 (stereo not given) | – | inactive | 1.87 | Active | Dose-dependent effect | –
21 | COc1ccc(C2C(C(=O)OCc3cccnc3)=C(C)NC3=C2C(=O)CCC3)cc1 (stereo not given) | – | inactive | 1.53 | – | Dose-dependent effect | –
22 | COc1cc(C2C(C(=O)OCc3ccccn3)=C(C)NC3=C2C(=O)CCC3)cc(OC)c1OC (stereo not given) | – | inactive | 2.17 | – | Dose-dependent effect | –
23 | CC1=C(C(=O)OCc2ccccn2)C(c2ccco2)C2=C(CCCC2=O)N1 (stereo not given) | – | inactive | 1.4 | – | Dose-dependent effect | –
24 | CCCC1C(C(=O)OCc2ccccn2)=C(C)NC2=C1C(=O)CCC2 (stereo not given) | – | inactive | 2.6 | – | Dose-dependent effect | –
25 | CC1=C(C(=O)OCc2cccnc2)C(c2ccc(C#N)cc2)C2=C(CCCC2=O)N1 (stereo not given) | – | inactive | 1.36 | – | Dose-dependent effect | –
